Results from ChEMBL document CHEMBL1154876, “Synthesis and antimicrobial studies on novel sulfonamides containing 4-azidomethyl coumarin” (2010).
≈ marks a conversion by molar mass, not a printed value.

What was measured:
Assay type in all cases: functional
[1] = tested on: Aspergillus niger; experiment: Antifungal activity against Aspergillus niger after 48 to 72 hrs by broth microdilution method
How it was run: (§1)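 Test compounds were prepared as 10 mg/ml DMSO stocks and serially diluted twofold in Sabouraud's dextrose broth over 500, 250, 125, 62.5, 31.25, 16, 8, 4, 2 and 1, alongside fluconazole as reference. Plates were inoculated with 1–5 × 10⁴ cfu/ml and held at 25 °C for 48–72 h. The MIC was the lowest concentration showing no visible growth.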

[2] = tested on: Mucor; experiment: Antifungal activity against Mucor fuscus after 48 to 72 hrs by broth micro dilution method; how it was run: as §1
[3] = tested on: Penicillium chrysogenum; experiment: Antifungal activity against Penicillium chrysogenum after 48 to 72 hrs by broth microdilution method; how it was run: as §1
[4] = tested on: Klebsiella pneumoniae; experiment: Antibacterial activity against Klebsiella pneumoniae MTCC 3384 after 18 hrs by broth microdilution method; conditions: MTCC 3384, 18 h
[5] = tested on: Staphylococcus aureus; experiment: Antibacterial activity against Staphylococcus aureus MTCC 3160 after 18 hrs by broth microdilution method; conditions: MTCC 3160, 18 h
[6] = tested on: Bacillus subtilis; experiment: Antibacterial activity against Bacillus subtilis MTCC 297 after 18 hrs by broth microdilution method; conditions: MTCC 297, 18 h
[7] = tested on: Candida albicans; experiment: Antifungal activity against Candida albicans after 48 to 72 hrs by broth microdilution method; how it was run: as §1
[8] = tested on: Pseudomonas aeruginosa; experiment: Antibacterial activity against Pseudomonas aeruginosa MTCC 1034 after 18 hrs by broth microdilution method; conditions: MTCC 1034, 18 h
[9] = tested on: Fusarium oxysporum; experiment: Antifungal activity against Fusarium oxysporum after 48 to 72 hrs by broth microdilution method; how it was run: as §1
[10] = tested on: Escherichia coli; experiment: Antibacterial activity against Escherichia coli MTCC 1089 after 18 hrs by broth microdilution method; conditions: MTCC 1089, 18 h
[11] = tested on: Enterococcus faecalis; experiment: Antibacterial activity against Streptococcus faecalis MTCC 3382 after 18 hrs by broth microdilution method; conditions: MTCC 3382, 18 h
[12] = tested on: Aspergillus fumigatus; experiment: Antifungal activity against Aspergillus fumigatus after 48 to 72 hrs by broth microdilution method; how it was run: as §1

| Compound | MIC [1] | MIC [2] | MIC [3] | MIC [4] | MIC [5] | MIC [6] | MIC [7] | MIC [8] | MIC [9] | MIC [10] | MIC [11] | MIC [12] |
| --- | --- | --- | --- | --- | --- | --- | --- | --- | --- | --- | --- | --- |
| O=C(O)c1cn(C2CC2)c2cc(N3CCNCC3)c(F)cc2c1=O [CIPROFLOXACIN] |  |  |  | 1 µg/mL (≈ 3.02 µM) | 1 µg/mL (≈ 3.02 µM) | 1 µg/mL (≈ 3.02 µM) |  | 1 µg/mL (≈ 3.02 µM) |  |  | 1 µg/mL (≈ 3.02 µM) |  |
| Cc1cc2oc(=O)cc(CN=[N+]=[N-])c2cc1S(=O)(=O)Nc1cccc([N+](=O)[O-])c1 | 8 µg/mL (≈ 19.3 µM) | 4 µg/mL (≈ 9.63 µM) | 2 µg/mL (≈ 4.81 µM) | 125 µg/mL (≈ 301 µM) | 4 µg/mL (≈ 9.63 µM) | 8 µg/mL (≈ 19.3 µM) | 16 µg/mL (≈ 38.5 µM) | 125 µg/mL (≈ 301 µM) | 2 µg/mL (≈ 4.81 µM) | 125 µg/mL (≈ 301 µM) | 8 µg/mL (≈ 19.3 µM) | 8 µg/mL (≈ 19.3 µM) |
| Cc1ccc(NS(=O)(=O)c2cc3c(CN=[N+]=[N-])cc(=O)oc3cc2C)cc1Cl | 16 µg/mL (≈ 38.2 µM) | 16 µg/mL (≈ 38.2 µM) | 4 µg/mL (≈ 9.55 µM) | 8 µg/mL (≈ 19.1 µM) | 8 µg/mL (≈ 19.1 µM) | 4 µg/mL (≈ 9.55 µM) | 31.2 µg/mL (≈ 74.6 µM) | 1 µg/mL (≈ 2.39 µM) | 1 µg/mL (≈ 2.39 µM) | > 500 µg/mL | 8 µg/mL (≈ 19.1 µM) | 16 µg/mL (≈ 38.2 µM) |
| Cc1ccc(NS(=O)(=O)c2cc3c(CN=[N+]=[N-])cc(=O)oc3cc2C)c(C)c1 | 4 µg/mL (≈ 10 µM) | 16 µg/mL (≈ 40.2 µM) | 31.2 µg/mL (≈ 78.4 µM) | 62.5 µg/mL (≈ 157 µM) | 16 µg/mL (≈ 40.2 µM) | 125 µg/mL (≈ 314 µM) | 8 µg/mL (≈ 20.1 µM) | 4 µg/mL (≈ 10 µM) | 1 µg/mL (≈ 2.51 µM) | > 500 µg/mL | 62.5 µg/mL (≈ 157 µM) | 16 µg/mL (≈ 40.2 µM) |
| Cc1ccc(NS(=O)(=O)c2cc3c(CN=[N+]=[N-])cc(=O)oc3cc2C)c([N+](=O)[O-])c1 | 31.2 µg/mL (≈ 72.8 µM) | 62.5 µg/mL (≈ 146 µM) | 31.2 µg/mL (≈ 72.8 µM) | 4 µg/mL (≈ 9.32 µM) | 16 µg/mL (≈ 37.3 µM) | 250 µg/mL (≈ 582 µM) | 16 µg/mL (≈ 37.3 µM) | 16 µg/mL (≈ 37.3 µM) | 1 µg/mL (≈ 2.33 µM) | 250 µg/mL (≈ 582 µM) | 1 µg/mL (≈ 2.33 µM) | 125 µg/mL (≈ 291 µM) |
| Cc1cc2oc(=O)cc(CN=[N+]=[N-])c2cc1S(=O)(=O)Nc1ccc([N+](=O)[O-])cc1 | 62.5 µg/mL (≈ 150 µM) | 8 µg/mL (≈ 19.3 µM) | 62.5 µg/mL (≈ 150 µM) | 2 µg/mL (≈ 4.81 µM) | 2 µg/mL (≈ 4.81 µM) | 125 µg/mL (≈ 301 µM) | 62.5 µg/mL (≈ 150 µM) | 1 µg/mL (≈ 2.41 µM) | 1 µg/mL (≈ 2.41 µM) | 250 µg/mL (≈ 602 µM) | 4 µg/mL (≈ 9.63 µM) | 250 µg/mL (≈ 602 µM) |
| Cc1cc([N+](=O)[O-])ccc1NS(=O)(=O)c1cc2c(CN=[N+]=[N-])cc(=O)oc2cc1C | 4 µg/mL (≈ 9.32 µM) | 2 µg/mL (≈ 4.66 µM) | 2 µg/mL (≈ 4.66 µM) | 31.2 µg/mL (≈ 72.8 µM) | 16 µg/mL (≈ 37.3 µM) | 4 µg/mL (≈ 9.32 µM) | 16 µg/mL (≈ 37.3 µM) | 125 µg/mL (≈ 291 µM) | 2 µg/mL (≈ 4.66 µM) | 125 µg/mL (≈ 291 µM) | 4 µg/mL (≈ 9.32 µM) | 8 µg/mL (≈ 18.6 µM) |

More lines, now with the values ahead:

| MIC [1] | MIC [2] | MIC [3] | MIC [4] | MIC [5] | MIC [6] | MIC [7] | MIC [8] | MIC [9] | MIC [10] | MIC [11] | MIC [12] | Compound |
| --- | --- | --- | --- | --- | --- | --- | --- | --- | --- | --- | --- | --- |
| 31.2 µg/mL (≈ 77.2 µM) | 16 µg/mL (≈ 39.5 µM) | 16 µg/mL (≈ 39.5 µM) | 1 µg/mL (≈ 2.47 µM) | 8 µg/mL (≈ 19.8 µM) | 16 µg/mL (≈ 39.5 µM) | 8 µg/mL (≈ 19.8 µM) | 1 µg/mL (≈ 2.47 µM) | 1 µg/mL (≈ 2.47 µM) | > 500 µg/mL | 4 µg/mL (≈ 9.88 µM) | 125 µg/mL (≈ 309 µM) | Cc1cc2oc(=O)cc(CN=[N+]=[N-])c2cc1S(=O)(=O)Nc1ccc(Cl)cc1 |
| 31.2 µg/mL (≈ 77.2 µM) | > 500 µg/mL | 2 µg/mL (≈ 4.94 µM) | 4 µg/mL (≈ 9.88 µM) | 1 µg/mL (≈ 2.47 µM) | 16 µg/mL (≈ 39.5 µM) | > 500 µg/mL | 1 µg/mL (≈ 2.47 µM) | 1 µg/mL (≈ 2.47 µM) | > 500 µg/mL | 8 µg/mL (≈ 19.8 µM) | 16 µg/mL (≈ 39.5 µM) | Cc1cc2oc(=O)cc(CN=[N+]=[N-])c2cc1S(=O)(=O)Nc1cccc(Cl)c1 |
| 8 µg/mL (≈ 20.1 µM) | 16 µg/mL (≈ 40.2 µM) | 31.2 µg/mL (≈ 78.4 µM) | 1 µg/mL (≈ 2.51 µM) | 125 µg/mL (≈ 314 µM) | > 500 µg/mL | 8 µg/mL (≈ 20.1 µM) | 2 µg/mL (≈ 5.02 µM) | 1 µg/mL (≈ 2.51 µM) | > 500 µg/mL | > 500 µg/mL | 2 µg/mL (≈ 5.02 µM) | Cc1cc2oc(=O)cc(CN=[N+]=[N-])c2cc1S(=O)(=O)Nc1c(C)cccc1C |
| 62.5 µg/mL (≈ 154 µM) | 16 µg/mL (≈ 39.5 µM) | 31.2 µg/mL (≈ 77.2 µM) | 1 µg/mL (≈ 2.47 µM) | 1 µg/mL (≈ 2.47 µM) | 125 µg/mL (≈ 309 µM) | 62.5 µg/mL (≈ 154 µM) | 31.2 µg/mL (≈ 77.2 µM) | 4 µg/mL (≈ 9.88 µM) | > 500 µg/mL | 1 µg/mL (≈ 2.47 µM) | 31.2 µg/mL (≈ 77.2 µM) | Cc1cc2oc(=O)cc(CN=[N+]=[N-])c2cc1S(=O)(=O)Nc1ccccc1Cl |
| 250 µg/mL (≈ 603 µM) | 62.5 µg/mL (≈ 151 µM) | > 500 µg/mL | 16 µg/mL (≈ 38.6 µM) | 2 µg/mL (≈ 4.83 µM) | > 500 µg/mL | 16 µg/mL (≈ 38.6 µM) | 62.5 µg/mL (≈ 151 µM) | 1 µg/mL (≈ 2.41 µM) | 62.5 µg/mL (≈ 151 µM) | 1 µg/mL (≈ 2.41 µM) | > 500 µg/mL | CCOc1ccc(NS(=O)(=O)c2cc3c(CN=[N+]=[N-])cc(=O)oc3cc2C)cc1 |
